# Results published in PMC10558795 (Redox Biology, 2023).
# Counter-ions that a name gives are not always drawn. Like-named read-outs stand apart in the source and are kept apart here.
# Tests used:
# [1] = tested on: NRF2 activity (NQO1-YFP signal, CDDO-activated); test: High-throughput screen and dose response: NRF2 activity; format: cell-based, human
# How it was run: (§1)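 NQO1-YFP H1299 reporter cells (YFP in NQO1 intron 1, constitutive mCherry) were seeded 1000/well in 384-well plates and cultured overnight. Primary screen: 1 μM compound in 0.1% DMSO, one well each, with CDDO 200 nM and 0.1% DMSO controls. Retests used 10-point serial dilutions from 10 µM in triplicate, with brusatol control. Imaged at 0, 24, 48, 64 h (YFP = NRF2 activity, mCherry = viability); IC₅₀ by curve fit.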
# [2] = tested on: KYSE70 cells; test: High-content cytotoxicity screen; format: cell-based, human
# How it was run: (§2)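 Cells were seeded at 1200/well in 384-well plates and cultured overnight. Test compound was added at […] serial dilution from 10 µM, in triplicate, for 3 days. Controls were 0.1% DMSO (negative), 30 µM benzethonium chloride and 0.1% Triton X-100 added just before staining (positive). Cells were stained with 0.5 µg/ml Hoechst and 100 nM YOYO1, four 4× images per well. Normalized total-cell and dead-cell percentages were fitted for IC₅₀.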
# [3] = tested on: NQO1-YFP H1299 cells; test: Cell viability; format: cell-based, human
# How it was run: as §1
# [4] = tested on: KYSE180 cells; test: High-content cytotoxicity screen; format: cell-based, human
# How it was run: as §2
# [5] = target: NRF2 (NRF2^WT-KYSE450) (Homo sapiens, UniProt Q16236); test: CHX chase analysis of NRF2 half-life in KYSE450 cells; format: cell-based; settings: PYR 10 μM, MIT 20 nM
# How it was run: (§3)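 Cells were grown in RPMI1640 GlutaMAX with 10% FBS and 1% penicillin/streptomycin at 37 °C, 5% CO₂. They were pre-incubated 4 h with test compound, then given 200 μg/ml cycloheximide to block protein synthesis. Cells were harvested at set time points after cycloheximide. Total lysates were run on SDS-PAGE and blotted for NRF2 and GAPDH, and band densities were used to calculate NRF2 half-life.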
# [6] = tested on: NFE2L2 mRNA and NRF2 target genes; test: qPCR of NFE2L2 mRNA and NRF2 target genes; format: cell-based, human
# How it was run: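 Gene expression quantified by real-time PCR using gene-specific primers and TaqMan probes on a 96-well real-time PCR system.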
# [7] = tested on: global translation; test: Protein synthesis assay; format: cell-based, human; settings: KYSE70; PYR 10 μM, MIT 20 nM; CHX positive control
# How it was run: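 KYSE70 cells (37 °C, 5% CO₂) seeded at 2000 cells/well in 96-well plates; exposed to test compound or cycloheximide (positive control) in triplicate. Global translation measured with a commercial protein synthesis assay kit per manufacturer's protocol; cells imaged on a high-content imager.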
# [8] = target: NRF2 (NRF2^Mut-KYSE180) (Homo sapiens, UniProt Q16236, D77V); test: CHX chase analysis of NRF2 half-life in KYSE180 cells; format: cell-based; settings: PYR 10 μM, MIT 20 nM
# How it was run: as §3
# [9] = tested on: NRF2 and NQO1 expression in NRF2^Mut-KYSE70 cells; test: Western blotting of NRF2 and NQO1 expression in KYSE70 cells; format: cell-based, human
# How it was run: (§4)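 Nuclear and cytosolic fractions prepared with an extraction kit, or whole-cell lysates in RIPA buffer. Proteins separated by SDS-PAGE, transferred to nitrocellulose, blocked and probed with primary antibody overnight at 4 °C. Chemiluminescence detected on film and quantified by densitometry; band data as mean ± SD, Student's t-test.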
# [10] = tested on: human NRF2 target genes in KYSE70 cells; test: RNAseq of KYSE70 cells; format: cell-based; settings: PYR 10 μM for 72 h, MIT 20 nM for 72 h
# How it was run: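 Total RNA from treated and control cells made into Illumina libraries and sequenced (150 bp). Reads aligned to hg38 with RefSeq annotation and counted per gene; DEGs called by fold-change cut-off and corrected p-values. Gene set enrichment analysis performed; overall NRF2 target-gene mRNA level calculated on natural log scale.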
# [11] = tested on: ABCG2 and TOP2A expression; test: ABCG2 and TOP2A expression in KYSE70 cells; format: cell-based, human
# [12] = tested on: NRF2 and NQO1 expression in NRF2^Mut-KYSE180 cells; test: Western blotting of NRF2 and NQO1 expression in KYSE180 cells; format: cell-based, human
# How it was run: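 NRF2-mutant KYSE180 cells (37 °C, 5% CO₂) treated with test compound; nuclear and cytosolic fractions prepared with a nuclear extraction kit. Proteins separated by SDS-PAGE onto nitrocellulose, primary antibody overnight at 4 °C, chemiluminescence on film. Bands quantified by densitometry, mean ± SD, Student's t-test.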
# [13] = 90 mg/m^2, intravenous injection, cited from earlier work
# [14] = target: NRF2-ARE binding (Homo sapiens, UniProt Q16236, W24C); test: ELISA-based TransAM NRF2-ARE binding assay with KYSE70 nuclear extracts
# How it was run: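 TransAM ELISA: nuclear extract from untreated KYSE70 cells (20 μg/well) added to wells containing ARE oligonucleotide. Test compound, competitor or mutated competitor added, then 1 h incubation with mild agitation and washing. Anti-NRF2 antibody 1 h, then HRP-conjugated secondary antibody and substrate; A450nm read.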
# [15] = tested on: NRF2 expression in NRF2^WT-KYSE450 cells; test: NRF2 expression in KYSE450 cells; format: cell-based, human
# How it was run: as §4
# [16] = read-out: NRF2 inhibition (IC50), H1299-NQO1-YFP cells, CDDO-activated YFP signal
# [17] = read-out: Cell death (IC50), KYSE70, 3 days
# [18] = read-out: Cell proliferation (IC50), KYSE70, 3 days
# [19] = read-out: Cell viability (IC50), H1299-NQO1-YFP cells
# [20] = read-out: Cell death (IC50), KYSE180, 3 days
# [21] = read-out: Cell proliferation (IC50), KYSE180, 3 days
# [22] = Homo sapiens, NCI-H1299, read-out: NRF2 inhibition (IC50, μM)
# [23] = Homo sapiens, KYSE-70, 72 h, read-out: Cell proliferation (IC50, μM)
# [24] = Homo sapiens, NCI-H1299, read-out: Cell viability (IC50, μM)
# [25] = Homo sapiens, KYSE-180, 72 h, read-out: Cell proliferation (IC50, μM)
# [26] = Homo sapiens, KYSE-70, 72 h, read-out: Cell death (IC50, μM)
# NRF2 (NRF2^WT-KYSE450), sequence (Q16236 whole entry): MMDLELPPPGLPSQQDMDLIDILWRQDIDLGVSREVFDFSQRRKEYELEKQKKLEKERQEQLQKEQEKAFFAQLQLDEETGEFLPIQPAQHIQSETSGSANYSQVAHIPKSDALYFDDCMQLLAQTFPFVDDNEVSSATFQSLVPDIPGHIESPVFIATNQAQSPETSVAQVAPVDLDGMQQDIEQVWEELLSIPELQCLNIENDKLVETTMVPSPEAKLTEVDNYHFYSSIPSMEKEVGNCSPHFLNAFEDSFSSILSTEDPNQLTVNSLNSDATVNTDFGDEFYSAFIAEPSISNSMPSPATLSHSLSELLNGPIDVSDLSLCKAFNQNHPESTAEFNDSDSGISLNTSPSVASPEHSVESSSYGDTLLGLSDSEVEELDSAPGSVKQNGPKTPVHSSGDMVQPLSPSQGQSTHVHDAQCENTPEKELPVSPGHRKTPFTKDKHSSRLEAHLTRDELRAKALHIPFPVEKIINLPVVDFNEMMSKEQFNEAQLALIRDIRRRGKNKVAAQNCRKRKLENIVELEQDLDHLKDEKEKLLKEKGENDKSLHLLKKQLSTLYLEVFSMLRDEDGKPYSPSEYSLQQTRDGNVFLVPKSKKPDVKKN
# NRF2 (NRF2^Mut-KYSE180), sequence (Q16236 whole entry D77V): as the sequence (Q16236 whole entry) above, with D77V counted along it
# NRF2-ARE binding, sequence (Q16236 whole entry W24C): as the sequence (Q16236 whole entry) above, with W24C counted along it
compound,measurement,setting,value
CN1CC[C@@]2(C)c3cc(O)ccc3N(C)[C@@H]12 [Eseroline fumarate],IC50,[1]; [16],0.26 µM
same,IC50,[2]; [17],> 10 µM
same,IC50,[2]; [18],10 µM
same,IC50,[3]; [19],> 10 µM
same,IC50,[4]; [20],> 10 µM
same,IC50,[4]; [21],> 10 µM
CCOc1ccc2c(c1)C(C)=CC(C)(C)N2 [Ethoxyquin],IC50,[1]; [22],0.29 µM
same,IC50,[2]; [23],> 10 µM
same,IC50,[3]; [24],> 10 µM
same,IC50,[4]; [25],> 10 µM
CCC(NC(C)C)C(O)c1ccc(O)c(O)c1 (stereo not shown) [Isoetharine mesylate],IC50,[1]; [22],0.49 µM
same,IC50,[2]; [23],> 10 µM
same,IC50,[3]; [24],> 10 µM
same,IC50,[4]; [25],> 10 µM
CC(C)NC[C@H](O)c1ccc(O)c(O)c1 [Isoproterenol bitratrate],IC50,[1]; [16],0.43 µM
same,IC50,[2]; [17],> 10 µM
same,IC50,[2]; [18],4.9 µM
same,IC50,[3]; [19],> 10 µM
same,IC50,[4]; [20],> 10 µM
same,IC50,[4]; [21],> 10 µM
CC(C)NCC(O)c1ccc(O)c(O)c1 (stereo not shown) [Isoproterenol hydrochloride],IC50,[1]; [22],0.84 µM
same,IC50,[2]; [26],> 10 µM
same,IC50,[2]; [23],5.2 µM
same,IC50,[3]; [24],> 10 µM
same,IC50,[4]; [25],> 10 µM
"O=C1c2c(O)ccc(O)c2C(=O)c2c(NCCNCCO)ccc(NCCNCCO)c21 [MIT, mitoxantrone dihydrochloride]",Effect on NRF2 half-life,[5],not changed
same,IC50,[1]; [22],0.035 µM
same,"NFE2L2 mRNA and NRF2 target genes (AKR1B10, AKR1C2, AKR1C3, PGD, SLC7A11, TKT) by qPCR",[6],downregulation
same,Global translation,[7],Neither PYR (10 μM) nor MIT (20 nM) inhibited global translation
same,Effect on NRF2 half-life,[8],shortened NRF2 half-life
same,Expression of nuclear NRF2 and cytoplasmic NQO1,[9]; KYSE70 cells,inhibited the expression of nuclear NRF2 and cytoplasmic NQO1 in a dose- and time-dependent manner
same,Overall mRNA expression level of human NRF2 target genes,[10],significantly reduced
same,ABCG2 and TOP2A expression,[11],increased
same,Expression of nuclear NRF2 and cytoplasmic NQO1,[12],inhibited the expression of nuclear NRF2 and cytoplasmic NQO1 in a dose- and time-dependent manner
same,Cmax in the plasma,[13],6430 ± 2430 ng/mL
same,Cmax,[13]; read-out: Cmax in the plasma,12.4 ± 4.7 µM
same,NRF2-ARE binding activity,[14],did not observe any changes
same,IC50,[2]; [26],0.00324 µM
same,IC50,[2]; [23],0.00584 µM
same,IC50,[3]; [24],> 10 µM
same,IC50,"[4]; Homo sapiens, KYSE-180, 72 h, read-out: Cell death (IC50, μM)",0.00522 µM
same,IC50,[4]; [25],0.00457 µM
"CN(Cc1cnc2nc(N)nc(N)c2n1)c1ccc(C(=O)N[C@@H](CCC(=O)O)C(=O)O)cc1 [MTX, methotrexate]",NRF2 expression,[9]; NRF2^Mut-KYSE70 cells,significantly inhibited NRF2 expression
same,NRF2 expression,[15],significantly inhibited NRF2 expression
Nc1nc(N)c2nc(-c3ccccc3)c(N)nc2n1 [Triamterene],IC50,[1]; [22],0.72 µM
same,IC50,[2]; [26],> 10 µM
same,IC50,[2]; [23],7.7 µM
same,IC50,[3]; [24],3.7 µM
same,IC50,[4]; [25],> 10 µM
